Shown are actives, neighbours in structure and some others; about 3.5% of the full set was active somewhere.
RGS4 inh = inhibitors of human RGS4; HEK293 M3R/RGS4 inducible, Fluo-4 calcium flux; stronger effect = higher value; triggered by carbachol at its EC20; hit rate 0.45% among 310,000; B-score at 10 µM;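 active means B-score, a plate-corrected calcium signal, over three deviations above library mean, with baseline fluorescence within five deviations of library mean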;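 further: RGS4 expression induced by doxycycline in cells with stable M3 receptor; B-score is computed from the integrated fluorescence ratio over baseline after carbachol; higher B-score means a larger calcium signal and so more RGS4 inhibition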
MrgX1 PAM = allosterically activates human MrgX1 receptor signaling. hit rate 0.63% among 310,000. MrgX1-HEK293, Fluo-4 calcium flux, FDSS; stronger effect = higher value. B-score at 10 µM. AID 588675. Q96LB2;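 active means plate-corrected calcium response at least 3 library SD above typical, normal starting fluorescence, not activating the receptor alone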;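 further: compound read alongside a low EC10 to EC30 dose of BAM8-22 agonist; peak minus trough fluorescence over baseline measured at the second addition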
Target sequence (Q96LB2 whole entry, looked up): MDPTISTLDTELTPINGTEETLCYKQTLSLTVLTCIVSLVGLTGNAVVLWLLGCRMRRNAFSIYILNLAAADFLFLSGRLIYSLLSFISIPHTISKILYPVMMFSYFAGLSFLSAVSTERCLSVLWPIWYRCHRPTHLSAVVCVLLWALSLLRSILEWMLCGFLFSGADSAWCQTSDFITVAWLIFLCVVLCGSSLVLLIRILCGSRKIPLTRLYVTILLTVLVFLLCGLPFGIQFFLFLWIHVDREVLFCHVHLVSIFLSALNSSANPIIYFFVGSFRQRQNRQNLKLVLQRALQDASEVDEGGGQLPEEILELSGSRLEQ
MrgX1 agonist = agonists of human MrgX1 receptor. Q96LB2. MrgX1-HEK293 cells, Fluo-4 calcium fluorescence, agonist mode; stronger effect = higher value. B-score at 10 µM. hit rate 0.44% among 310,000;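 active means calcium response B-score plate-corrected fluorescence ratio at least 3 library SD, with starting fluorescence B-score inside 5 SD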
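times = overnight plating, then 30 min 37 °C plus 30 min room-temperature dye loading | assay system = stable human MrgX1 HEK293 cell line | input = fifteen thousand cells per well | signal = kinetic calcium dye fluorescence, Fluo-4 NW | dosing = compound delivered in addition one of three | read-out = B-scored fluorescence response ratio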
RGS4 pot = RGS4 potentiation or activation | HEK293 M3R/inducible RGS4, carbachol calcium flux Fluo4; stronger effect = lower value | B-score at 10 µM | hit rate 0.92% among 310,000 | AID 463111;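 active means B-score of the integrated calcium signal more than 4 SD below the library mean, with starting fluorescence not abnormally high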;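 further: negative B-score means reduced calcium response which marks RGS4 activation or potentiation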
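test system = HEK293 cells with stable M3R and inducible RGS4 | schedule = recording 10 s baseline at 1 Hz, 100 s post-agonist | technique = Fluo4-AM (2 µM) calcium-flux fluorescence, kinetic read | measure = Agonist-evoked peak-minus-minimum fluorescence over baseline, integrated ratio, B score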
MrgX1 antagonist = blocks BAM8-22 activation of human MrgX1 receptor; Q96LB2; MRGX1-HEK293 calcium flux, Fluo-4, BAM8-22 antagonism; stronger effect = lower value; B-score at 10 µM; hit rate 1.3% among 310,000; AID 588676;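 active means calcium-response B-score plate-corrected more than 3 library SD below zero, starting fluorescence within 5 deviations, no agonist response on first addition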;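 further: peak minus trough fluorescence over baseline after final BAM8-22 challenge near maximal dose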
* = called active by the depositor; i = inactive.

SMILES	RGS4 inh	MrgX1 PAM	MrgX1 agonist	RGS4 pot	MrgX1 antagonist
Cc1c(CCOC(=O)c2ccccc2)sc[n+]1Cc1ccccc1	i	i	i	-10.4*	i
CN1CCc2cccc3c2C1Cc1ccc(O)c(O)c1-3 (configuration not stated)	i	i	i	i	i
O=C(NCC(c1ccco1)N1CCCC1)c1ccccc1Sc1ccc(C(F)(F)F)cc1[N+](=O)[O-] (configuration not stated)	i	i	i	-8.96*	i
CCC(C)(C)n1nnnc1CN1CCN(C(c2ccccc2)c2ccccc2)CC1	i	i	i	-7.45*	i
CCn1c2ccc(C)cc2c2nnc(NN)nc21	i	i	28.9*	i	i
CSCCC(NC(=O)c1ccc(Cl)cc1)C(=O)OCC(=O)c1ccc[nH]1 (configuration not stated)	i	i	i	i	i
Cc1ccc(-n2c(SCC(=O)N3CCCC3)nc3c(c2=O)SCC3)cc1	i	i	i	i	-4.86*
COC(=O)Cn1cc([N+](=O)[O-])nc1C	i	i	i	i	i
CN(C)CCN(C(=O)/C=C/c1cccs1)c1nc2c(F)cc(F)cc2s1	i	i	i	i	i
COc1cccc(C(=O)N/N=C2\SCC(=O)N2Cc2ccc3c(c2)OCO3)c1	i	i	i	i	-5.64*
Cc1ccc(C)c(N2CCN(S(=O)(=O)c3cc4c(cc3C)NC(=O)CO4)CC2)c1	i	i	i	i	i
Cc1nc(C)c(-c2nnc(-c3ccc(C(C)(C)C)cc3)o2)cc1C(=O)NN	i	i	i	i	-6.01*
CCOC(=O)COn1c(-c2cccc(Cl)c2)nc2ccc([N+](=O)[O-])cc21	i	i	i	i	-6.23*
CCCCOC(=O)c1ccc(-c2ccc(/C=N/NC(=S)NCC)o2)cc1	i	i	i	i	i
Cn1cnnc1SCC(=O)N1N=C2/C(=C/c3ccco3)CCCC2C1c1ccco1 (configuration not stated)	i	i	i	i	i
CC(C)c1ccccc1OCCCCCN1CCOCC1	i	i	i	-7.38*	i
Cc1ccnc(N2C(=O)c3cccc4c([N+](=O)[O-])ccc(c34)C2=O)c1	i	i	i	i	-5.17*
CCSc1nnc(NC(=O)C(C)C)s1	i	i	i	i	i
CCOC(=O)c1ccc2c(c1)n(CC)c(/C=C/N(C)c1ccccc1)[n+]2CC	i	i	i	i	-4.97*
COc1ccc(C(=O)COC(=O)c2cc3ccccc3oc2=O)c(OC)c1	i	i	i	i	i
N#C/C(C(=O)N1CCCCC1)=C1/N=C(N)c2ccccc21	i	i	i	i	i
CN(Cc1nccn1C)C(=O)CC1C(=O)NCCN1Cc1cccc(Oc2ccccc2)c1 (configuration not stated)	i	i	i	i	-5.17*
CCCn1c(SCC(N)=O)nc2c(c1=O)C1(CCCC1)Cc1ccccc1-2	i	i	i	i	i
C(=N/Nc1nc(-c2ccccc2)cc(-c2ccccc2)n1)/c1cccnc1	i	i	i	-7.1*	i
COC(=O)c1cccc(Cn2nc(C)c([N+](=O)[O-])c2C)c1	i	i	i	i	-6.62*
c1cnc(N2CC[N+]3(CCCC3)CC2)nc1	i	i	i	-7.73*	i
CC1CCCCN1C(=O)CN1C(=O)c2ccccc2S1(=O)=O (configuration not stated)	i	i	i	i	i
CCOC(=O)c1sc(/N=C/N(C)C)c(C(=O)OCC)c1C	i	i	i	i	i
CCc1ccc(CN2CCC(Oc3ccc(C(=O)N4CCCCC4)cc3)CC2)cc1	i	i	i	-7.18*	i
